pIC50: −log10 of the molar value. Converted amounts (≈) assume the structure as drawn. The source made the active and inactive calls. No cut-off for these calls is given here.
How the values were obtained:
[1] = test system: SGC-7901; experiment: Cytotoxicity against human SGC7901 after 48 hrs by MTT assay; type: functional, cell-based
Procedure, shortened: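 SGC-7901 cells were diluted to 3 × 10⁴ cells/mL and seeded at 100 µL per well, then held 24 h at 37 °C in 5% CO₂ before treatment. Samples at pre-set concentrations went into six wells each, with 5-fluorouracil as positive control and DMSO as negative control. Read-out was absorbance at 570 nm. Data are the mean ± SD of three experiments in triplicate. IC50 is the concentration at which 50% of cells survive.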

[2] = target: DNA polymerase I, thermostable (Thermus aquaticus, UniProt P19821); experiment: Inhibition of Thermus aquaticus taq polymerase
DNA polymerase I, thermostable, sequence (P19821 whole entry): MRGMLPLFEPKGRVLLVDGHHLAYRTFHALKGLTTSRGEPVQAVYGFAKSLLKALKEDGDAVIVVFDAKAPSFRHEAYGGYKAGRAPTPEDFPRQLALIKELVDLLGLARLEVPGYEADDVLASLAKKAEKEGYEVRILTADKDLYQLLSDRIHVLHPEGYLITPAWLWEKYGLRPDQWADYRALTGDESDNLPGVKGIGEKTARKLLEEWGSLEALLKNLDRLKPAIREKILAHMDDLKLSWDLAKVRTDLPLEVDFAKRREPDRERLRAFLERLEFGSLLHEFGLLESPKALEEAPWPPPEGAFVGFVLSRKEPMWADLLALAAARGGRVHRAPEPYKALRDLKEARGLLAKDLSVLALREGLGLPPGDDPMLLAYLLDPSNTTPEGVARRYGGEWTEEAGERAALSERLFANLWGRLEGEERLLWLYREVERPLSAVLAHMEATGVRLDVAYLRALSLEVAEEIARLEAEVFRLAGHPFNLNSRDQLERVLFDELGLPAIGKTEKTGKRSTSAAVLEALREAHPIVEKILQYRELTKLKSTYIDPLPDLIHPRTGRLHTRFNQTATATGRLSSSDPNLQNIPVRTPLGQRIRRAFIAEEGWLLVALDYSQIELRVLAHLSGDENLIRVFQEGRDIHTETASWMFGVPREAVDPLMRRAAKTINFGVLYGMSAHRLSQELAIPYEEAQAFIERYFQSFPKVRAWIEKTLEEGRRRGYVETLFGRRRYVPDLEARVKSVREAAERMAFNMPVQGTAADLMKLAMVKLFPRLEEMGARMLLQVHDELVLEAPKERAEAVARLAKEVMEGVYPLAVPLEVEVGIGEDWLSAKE

[3] = target: T1, Telomerase reverse transcriptase (Homo sapiens, UniProt O14746); experiment: Inhibition of human telomerase in human SGC7901 cells by TRAP assay
T1 sequence (O14746 whole entry): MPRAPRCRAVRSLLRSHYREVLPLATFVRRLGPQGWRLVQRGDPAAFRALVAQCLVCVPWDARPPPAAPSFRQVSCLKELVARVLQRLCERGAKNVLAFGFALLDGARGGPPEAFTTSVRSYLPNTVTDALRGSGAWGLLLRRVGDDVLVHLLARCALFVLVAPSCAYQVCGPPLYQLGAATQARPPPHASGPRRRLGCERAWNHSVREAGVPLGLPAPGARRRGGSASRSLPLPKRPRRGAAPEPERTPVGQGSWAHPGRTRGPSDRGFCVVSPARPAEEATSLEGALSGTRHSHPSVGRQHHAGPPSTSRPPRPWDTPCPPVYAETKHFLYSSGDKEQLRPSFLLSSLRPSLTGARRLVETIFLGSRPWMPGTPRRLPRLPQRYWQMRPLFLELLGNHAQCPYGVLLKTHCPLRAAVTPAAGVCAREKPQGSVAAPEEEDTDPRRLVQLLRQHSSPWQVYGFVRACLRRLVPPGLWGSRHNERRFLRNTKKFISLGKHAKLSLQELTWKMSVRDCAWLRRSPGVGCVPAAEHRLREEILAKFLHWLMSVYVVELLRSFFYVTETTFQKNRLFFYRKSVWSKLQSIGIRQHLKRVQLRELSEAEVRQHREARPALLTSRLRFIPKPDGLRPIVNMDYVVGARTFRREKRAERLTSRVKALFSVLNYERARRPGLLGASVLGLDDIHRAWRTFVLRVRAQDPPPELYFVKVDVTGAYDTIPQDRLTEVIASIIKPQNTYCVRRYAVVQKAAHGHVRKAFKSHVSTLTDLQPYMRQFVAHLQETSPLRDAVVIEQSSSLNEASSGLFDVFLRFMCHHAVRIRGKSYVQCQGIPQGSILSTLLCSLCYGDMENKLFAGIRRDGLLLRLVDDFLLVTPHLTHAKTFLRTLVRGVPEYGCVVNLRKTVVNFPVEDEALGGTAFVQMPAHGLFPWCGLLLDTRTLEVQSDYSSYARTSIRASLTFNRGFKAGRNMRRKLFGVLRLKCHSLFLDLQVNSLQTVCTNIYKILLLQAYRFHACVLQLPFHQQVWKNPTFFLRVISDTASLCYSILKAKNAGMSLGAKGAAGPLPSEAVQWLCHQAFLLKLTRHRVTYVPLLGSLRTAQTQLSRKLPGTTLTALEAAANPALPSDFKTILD

[4] = Selectivity index, ratio of IC50 for taq polymerase to IC50 for human telomerase
Procedure, shortened: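 Selectivity index is the ratio of the concentration giving 50% Taq polymerase inhibition to the concentration giving 50% telomerase inhibition (modified TRAP, SGC-7901 cell extract).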

[5] = target: DNA polymerase I, thermostable (Thermus aquaticus) (UniProt P19821); experiment: Inhibition of Thermus aquaticus taq polymerase at 0 to 60 uM
DNA polymerase I, thermostable (Thermus aquaticus), sequence (P19821 whole entry): as the sequence (P19821 whole entry) above

[6] = target: T1, Telomerase reverse transcriptase; experiment: Inhibition of human telomerase in human SGC7901 cells at 0 to 60 uM by TRAP assay; type: cell-based; conditions: SGC-7901
Procedure, shortened: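 Telomerase inhibition was measured by a modified TRAP assay using SGC-7901 cell extract. Compounds were tested across the stated concentration range. IC50 is the concentration giving 50% telomerase inhibition. Ethidium bromide served as reference control.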

[7] = Homo sapiens, SGC-7901, 48 h, read-out: IC50

Row | Structure (SMILES) | IC50 [1, 7] | pIC50 [2] | pIC50 [3] | Ratio IC50 [4] | IC50 ([1]; sgc-7901) | inhibition [5] | inhibition [6]
1 | COc1ccc(-c2cc(=O)c3ccc(OCc4ccc(Cl)nc4)cc3o2)cc1 | 35.2 µg/mL (≈ 89.3 µM) | 5.19 | 5.51 | 2.1 |  |  | 
2 | O=c1c(OCc2ccc(Cl)nc2)c(-c2ccccc2)oc2ccccc12 |  |  |  |  | Not Active | inactive | inactive
3 | O=c1cc(-c2ccc(OCc3ccc(Cl)nc3)cc2)oc2cc(O)cc(O)c12 | 25.9 µg/mL (≈ 65.5 µM) | 5.17 | 5.46 | 1.9 |  |  | 
4 | O=c1cc(-c2ccc(OCc3ccc(Cl)nc3)cc2)oc2cc(OCc3ccc(Cl)nc3)ccc12 | 18.4 µg/mL (≈ 36.5 µM) | 5.30 | 5.52 | 1.6 |  |  | 
5 | COc1ccc(-c2coc3cc(OCc4ccc(Cl)nc4)ccc3c2=O)cc1 | 31.9 µg/mL (≈ 81.1 µM) | 5.12 | 5.60 | 3 |  |  | 
6 | O=c1cc(-c2ccccc2)oc2cc(OCc3ccc(Cl)nc3)cc(O)c12 |  | 4.56 | 4.68 | 1.3 | Not Active |  | 
7 | CC(=O)N1N=C(C)CC1c1ccc(OCc2ccc(Cl)nc2)cc1 (stereo unspecified) |  |  | 4.33 |  | Not Active |  | 
8 | COc1ccc(-c2oc3ccccc3c(=O)c2OCc2ccc(Cl)nc2)cc1 |  |  |  |  | Not Active | inactive | inactive
9 | O=c1cc(-c2ccc(OCc3ccc(Cl)nc3)cc2)oc2cc(OCc3ccc(Cl)nc3)cc(O)c12 | 22.3 µg/mL (≈ 42.7 µM) | 5.70 | 6.10 | 2.5 |  |  | 
10 | CC(=O)N1N=C(C)CC1c1ccccc1OCc1ccc(Cl)nc1 (stereo unspecified) |  | 4.27 |  |  | Not Active |  | inactive
11 | O=c1[nH]cc(F)c(=O)[nH]1 [FLUOROURACIL] | 7.38 µg/mL (≈ 56.7 µM) |  |  |  |  |  | 

— ChEMBL document CHEMBL1177815, “Synthesis and molecular docking studies of novel 2-chloro-pyridine derivatives containing flavone moieties as potential antitumor agents” (Bioorg Med Chem Lett, 2010)
